The source made the active and inactive calls. No cut-off for these calls is given here.
Columns and labels:
[1] = tested on: MCF7; experiment: Antiproliferative activity against human MCF7 cells after 48 hrs by MTT assay; format: functional, cell-based; details: MCF7, 48 h
In short: (§1)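 MTT dye-uptake viability assay; cells seeded at 2.5 × 10^3 per well, grown in RPMI 1640/DMEM with 10% FBS and penicillin/streptomycin at 37 °C, 5% CO2. Exposure to compounds for 48 h over 100 nM to 100 μM. IC50 versus untreated control, given as mean ± SD of three independent experiments.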

[2] = tested on: HCT-116; experiment: Antiproliferative activity against human HCT116 cells after 48 hrs by MTT assay; format: functional, cell-based; details: HCT-116, 48 h; in short: as §1
[3] = tested on: PC-3; experiment: Antiproliferative activity against human PC3 cells after 48 hrs by MTT assay; format: functional, cell-based; details: PC-3, 48 h; in short: as §1
[4] = biological target: RAC-alpha serine/threonine-protein kinase (Homo sapiens) (UniProt P31749); experiment: Inhibition of AKT phosphorylation in human PC3 cells at 2.5 to 4.5 uM after 24 hrs by Western blot method; format: cell-based
Chain of RAC-alpha serine/threonine-protein kinase (Homo sapiens) (P31749 whole entry): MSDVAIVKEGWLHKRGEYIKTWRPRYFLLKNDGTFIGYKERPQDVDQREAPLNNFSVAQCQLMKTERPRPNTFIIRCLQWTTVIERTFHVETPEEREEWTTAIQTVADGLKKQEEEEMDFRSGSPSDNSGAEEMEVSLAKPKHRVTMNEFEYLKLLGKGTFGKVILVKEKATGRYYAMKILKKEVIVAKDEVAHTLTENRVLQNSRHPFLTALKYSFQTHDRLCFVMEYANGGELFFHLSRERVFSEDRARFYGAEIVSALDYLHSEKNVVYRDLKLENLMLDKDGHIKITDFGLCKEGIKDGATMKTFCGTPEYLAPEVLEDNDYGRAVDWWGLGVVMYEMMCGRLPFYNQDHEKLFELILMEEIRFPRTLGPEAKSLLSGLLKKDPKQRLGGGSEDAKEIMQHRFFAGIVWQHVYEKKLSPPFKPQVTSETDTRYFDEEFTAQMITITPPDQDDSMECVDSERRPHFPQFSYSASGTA
In short: (§2)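 PC-3 cells exposed to indicated concentrations or DMSO, then lysed. Equal protein amounts analysed by western blotting, with β-actin as loading control. Representative of three independent experiments.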

[5] = tested on: PC-3; experiment: Antimigratory activity against human PC3 cells assessed as reduction in wound closure after 48 hrs by inverted microscopic assay; format: functional, cell-based; details: in the assay text read “24 hrs” for “48 hrs”
In short: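 Scratch assay. PC-3 cells (5 × 10^5 per well) grown 24 h to a confluent monolayer, then serum-starved 24 h. Monolayer scratched with a pipette tip and washed, then treated in 1.0% serum medium with graded concentrations or DMSO for 24 h. Photographed at 20×. % wound closure = [1 – (area t1/area t0) × 100%].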

[6] = tested on: BPH-1; experiment: Antiproliferative activity against human BPH1 cells after 48 hrs by MTT assay; format: cell-based; details: BPH-1, 48 h
[7] = tested on: PC-3; experiment: Anti-invasive activity against human PC3 cells after 48 hrs by Boyden chamber assay; format: functional, cell-based
In short: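 Matrigel (Boyden chamber) invasion kit used per manufacturer. PC-3 cells (1.2 × 10^6 per well) treated with graded concentrations or DMSO vehicle. Invaded cells counted per field and imaged at 20× magnification. Three independent experiments.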

[8] = tested on: PC-3; experiment: Antimetastatic activity against human PC3 cells assessed as decrease in vimentin protein expression at 2.5 to 4.5 uM after 24 hrs by Western blot method; format: functional, cell-based; in short: as §2
[9] = tested on: PC-3; experiment: Inhibition of colony formation in human PC3 cells at 2.5 to 4.5 uM after 5 days by crystal violet staining based inverted microscopic assay; format: functional, cell-based
In short: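 Clonogenic assay. PC-3 cells (1 × 10^3 per well) plated, medium replaced after 24 h, then exposed to graded concentrations or DMSO vehicle for 5 days. Colonies stained with crystal violet, counted randomly and imaged at 20×. Three independent experiments.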

[10] = organism: Homo sapiens; experiment: Inhibition of PI3K/Akt in human PC3 cells assessed as reduction in NF-kB dependant MMP9 activation after 48 hrs by gelatin zymographic method; format: cell-based
In short: (§3)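 Gelatin zymography. Subconfluent (70–80%) PC-3 cells in fresh medium incubated 48 h with increasing concentrations. Equal protein from conditioned media run on 7.5% SDS-PAGE containing 0.1% gelatin, 100 V, 3 h, 4 °C. Gels washed in 2% Triton X-100, incubated overnight at 37 °C in Tris-HCl pH 8.0/10 mM CaCl2 buffer, then Coomassie stained. BSA as loading control.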

[11] = tested on: PC-3; experiment: Inhibition of PI3K/Akt in human PC3 cells assessed as downregulation of NF-kB dependant MMP9 protein expression at 2.5 to 4.5 uM after 24 hrs by Western blot method; format: functional, cell-based; in short: as §2
[12] = biological target: Serine/threonine-protein kinase mTOR (Homo sapiens) (UniProt P42345); experiment: Inhibition of mTOR signaling in human PC3 cells assessed as reduction in S6K protein expression at 2.5 to 4.5 uM after 24 hrs by Western blot method; format: cell-based; in short: as §2
[13] = organism: Homo sapiens; experiment: Inhibition of PI3K/Akt signaling in human PC3 cells assessed as downregulation of NF-kB expression after 24 hrs by Western blot method; format: cell-based; in short: as §2
[14] = tested on: PC-3; experiment: Inhibition of VEGF-induced cell scattering in human PC3 cells at 2.5 to 4.5 uM after 24 to 48 hrs by inverted microscopic assay; format: functional, cell-based
In short: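 PC-3 cells seeded at 1000 per well and grown 3–4 days into discrete colonies. Stimulated with VEGF in growth medium with graded concentrations. After overnight (24 h) incubation, individual colonies observed by bright-field/inverted microscopy and photographed. Representative of three experiments.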

[15] = organism: Homo sapiens; experiment: Inhibition of PI3K/Akt in human PC3 cells assessed as reduction in NF-kB dependant MMP2 activation after 48 hrs by gelatin zymographic method; format: cell-based; in short: as §3
[16] = organism: Homo sapiens; experiment: Inhibition of PI3K/Akt in human PC3 cells assessed as downregulation of NF-kB dependant MMP2 protein expression at 2.5 to 4.5 uM after 24 hrs by Western blot method; format: cell-based; in short: as §2
[17] = tested on: PC-3; experiment: Antimetastatic activity against human PC3 cells assessed as increase in E-cadherin protein expression at 2.5 to 4.5 uM after 24 hrs by Western blot method; format: functional, cell-based; in short: as §2
[18] = tested on: PC-3; experiment: Induction of apoptosis in human PC3 cells assessed as caspase-3/7 activation by caspase3/7-Glo assay; format: functional, cell-based
In short: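 Cells seeded at 5 × 10^3 per well in 96-well plates for 24 h, then treated. Caspase-3/7 Glo reagent/substrate mix added for 25 min, and luminescence read.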

[19] = tested on: PC-3; experiment: Effect on total AKT protein expression in human PC3 cells at 2.5 to 4.5 uM after 24 hrs by Western blot method; format: ADME, cell-based; details: pc-3, 24 h; in short: as §2
[20] = biological target: Serine/threonine-protein kinase mTOR (Homo sapiens) (UniProt P42345); experiment: Inhibition of mTOR phosphorylation in human PC3 cells at 2.5 to 4.5 uM after 24 hrs by Western blot method; format: cell-based; in short: as §2
[21] = tested on: PC-3; experiment: Induction of mitochondrial membrane potential loss in human PC3 cells after 24 hrs by JC1 staining based fluorescence microscopic method; format: functional, cell-based
In short: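 Treated PC-3 cells (1 × 10^6 per well) washed with cold PBS and stained with JC-1 at 1 μM final for 30 min at 37 °C. Aggregates and monomers assessed by fluorescence microscopy.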

[22] = tested on: PC-3; experiment: Anti-invasive activity against human PC3 cells assessed as increase in TIMP1 protein expression after 24 hrs by Western blot method; format: functional, cell-based; in short: as §2
[23] = tested on: PC-3; experiment: Effect on total mTOR protein expression in human PC3 cells at 2.5 to 4.5 uM after 24 hrs by Western blot method; format: ADME, cell-based; details: pc-3, 24 h; in short: as §2

Structure (SMILES) | IC50 [1] | IC50 [2] | IC50 [3] | further results
COc1cc(/C=C/C(C)=O)ccc1OCc1cn(-c2c(F)cccc2F)nn1 | 2.03 µM | 37.7 µM | 24.2 µM | 
COc1cc(/C=C/C(C)=O)ccc1OCc1cn(-c2ccc([N+](=O)[O-])cc2)nn1 | > 100 µM | 96.3 µM | 46.7 µM | 
COc1cc(/C=C/C(C)=O)ccc1OCc1cn(-c2ccc(NC(=O)c3ccccc3)cc2)nn1 | 86.7 µM | > 100 µM | 76.8 µM | 
COc1cc(/C=C/C(C)=O)ccc1OCc1cn(-c2ccccc2O)nn1 | > 100 µM | 76.4 µM | 59.2 µM | 
COc1cc(/C=C/C(C)=O)ccc1OCc1cn(-c2ccc(C)cc2)nn1 | > 100 µM | 76.6 µM | 58.1 µM | 
COc1cc(/C=C/C(C)=O)ccc1OCc1cn(-c2ccc(/N=N/c3ccccc3)cc2)nn1 | 75.9 µM | > 100 µM | 42.1 µM | 
COc1cc(/C=C/C(C)=O)ccc1OCc1cn(-c2ccc(C=O)cc2)nn1 | 86.4 µM | 76.2 µM | 80.7 µM | 
COc1cc(/C=C/C(C)=O)ccc1O [DEHYDROZINGERONE] | 54.6 µM | 34.8 µM | 43.2 µM | 
COc1cc(/C=C/C(C)=O)ccc1OCc1cn(-c2ccccc2CO)nn1 | 65.8 µM | > 100 µM | 50.3 µM | 
COc1cc(/C=C/C(C)=O)ccc1OCc1cn(-c2ccc(-c3ccccc3)cc2)nn1 | 65.4 µM | 65.2 µM | 56.8 µM | 
C#CCOc1ccc(/C=C/C(C)=O)cc1OC | 65.4 µM | 49.7 µM | 40.2 µM | 
COc1cc(/C=C/C(C)=O)ccc1OCc1cn(-c2cc(F)cc(Br)c2)nn1 | 65.5 µM | 45.4 µM | 56.9 µM | 

Now from value to molecule, other results behind:

IC50 [1] | IC50 [2] | IC50 [3] | Structure (SMILES) | further results
87.4 µM | 57.8 µM | 67.2 µM | COc1cc(/C=C/C(C)=O)ccc1OCc1cn(-c2ccc(C(F)(F)F)c(C(F)(F)F)c2)nn1 | 
29.1 µM | 25.7 µM | 2.04 µM | COc1cc(/C=C/C(C)=O)ccc1OCc1cn(-c2ccccc2OC)nn1 | 
2.19 µM | 39 µM | 48 µM | COc1cc(/C=C/C(C)=O)ccc1OCc1cn(-c2ccccc2Cl)nn1 | 
> 100 µM | 67.3 µM | 78.6 µM | COc1cc(/C=C/C(C)=O)ccc1OCc1cn(-c2ccccc2)nn1 | 
33.7 µM | 21.3 µM | 2.01 µM | COc1ccc(-n2cc(COc3ccc(/C=C/C(C)=O)cc3OC)nn2)cc1 | 
26.6 µM | 2 µM | 3.07 µM | COc1cc(/C=C/C(C)=O)ccc1OCc1cn(-c2c(Cl)cccc2Cl)nn1 | inhibition [4]: Active; Activity [5]: Dose-dependent effect; IC50 [6]: > 100 µM; Activity [7]: Dose-dependent effect; Activity [8]: Active; inhibition [9]: Active; inhibition [10]: Dose-dependent effect; inhibition [11]: Active; inhibition [12]: Active; inhibition [13]: Dose-dependent effect; inhibition [14]: Active; inhibition [15]: Dose-dependent effect; inhibition [16]: Active; Activity [17]: Active; Activity [18]: Active; Activity [19]: Non-Toxic; inhibition [20]: Active; Activity [21]: Dose-dependent effect; Activity [22]: Dose-dependent effect; Activity [23]: Non-Toxic
1.8 µM | 29.6 µM | 31.6 µM | COc1cccc(-n2cc(COc3ccc(/C=C/C(C)=O)cc3OC)nn2)c1 | 
> 100 µM | 78.9 µM | 59.2 µM | CCOC(=O)c1ccc(-n2cc(COc3ccc(/C=C/C(C)=O)cc3OC)nn2)cc1 | 

— ChEMBL document CHEMBL4261549 (Medchemcomm, 2017)
